As a reminder, the Km is the substrate concentration at which the rate is half of its maximum. What is called IC50 is the concentration that gives 50% inhibition. Higher therefore signals weaker potency in that assay.

Converted amounts (≈) assume the structure as drawn. Where two headings read alike, the source gives them in different places.

For data set [1], the target named is T1, P. aeruginosa MetRS (Pseudomonas aeruginosa, UniProt Q9HYC7).
T1 sequence (Q9HYC7 1-677): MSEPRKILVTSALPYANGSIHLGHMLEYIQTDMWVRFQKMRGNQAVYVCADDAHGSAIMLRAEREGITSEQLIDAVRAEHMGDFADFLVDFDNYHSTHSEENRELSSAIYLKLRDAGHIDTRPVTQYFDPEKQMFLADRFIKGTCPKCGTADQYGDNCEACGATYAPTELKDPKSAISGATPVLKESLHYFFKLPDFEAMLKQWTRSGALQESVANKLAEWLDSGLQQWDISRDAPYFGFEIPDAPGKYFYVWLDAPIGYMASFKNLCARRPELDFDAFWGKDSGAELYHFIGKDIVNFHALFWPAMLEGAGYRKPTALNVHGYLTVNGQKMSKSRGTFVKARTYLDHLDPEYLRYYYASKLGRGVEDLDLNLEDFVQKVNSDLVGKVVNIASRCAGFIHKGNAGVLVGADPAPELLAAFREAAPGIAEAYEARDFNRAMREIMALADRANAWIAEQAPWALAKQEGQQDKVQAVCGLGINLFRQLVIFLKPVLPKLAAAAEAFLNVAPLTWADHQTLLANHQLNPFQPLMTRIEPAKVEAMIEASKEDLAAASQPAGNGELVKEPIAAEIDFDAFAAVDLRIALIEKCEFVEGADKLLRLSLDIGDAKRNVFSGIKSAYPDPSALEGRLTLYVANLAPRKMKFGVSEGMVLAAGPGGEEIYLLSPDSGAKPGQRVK

The subject of data set [2] is E. coli MetRS. As to conditions: cited from earlier work.
Data set [3] has as its system E. faecalis (ATCC 29212). Put plainly: MIC, broth microdilution. The class given is cell-based, Enterococcus faecalis. Background: In broth dilution the organism is exposed to a series of concentrations in liquid medium.
Data set [4] has as its system S. aureus. Put plainly: Time-kill study. Format: cell-based, Staphylococcus aureus. As to conditions: 4×MIC. An outline of the steps: (§1)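 Time-kill following CLSI document M26-A. Growth media were Haemophilus Test Broth and Trypticase Soy Broth. Cultures with compound were sampled at 0, 2, 4, 6 and 24 h and plated for CFU counts. Controls had no compound but an equal amount of DMSO.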

Data set [5] relates to P. aeruginosa (hypersensitive). The experiment in a line: MIC, broth microdilution. As to conditions: P. aeruginosa hypersensitive strain (ATCC 35151). Format: cell-based, Pseudomonas aeruginosa. An outline of the steps:
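Broth microdilution per CLSI guideline M7-A7, read as MIC in μg/ml. Hypersensitive strain ATCC 35151 was a gift. Compound stocks were 10 mM in DMSO. Three separate sets of assays were run. MIC QC and culture purity were checked with antibiotics specific to each strain, using Etest QC ranges.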

Data set [6] addresses T1, P. aeruginosa MetRS. Put plainly: tRNA aminoacylation assay in SPA format. The class given is biochemical.
The subject of data set [7] is H. influenzae. Put plainly: Time-kill study. The class given is cell-based, Haemophilus influenzae. The note with it: 4×MIC. An outline of the steps:
as §1

The subject of data set [8] is H. influenzae (ATCC 49766). Put plainly: MIC, broth microdilution. Format: cell-based, Haemophilus influenzae.
Data set [9] deals with T1, P. aeruginosa MetRS. The experiment in a line: Binding mode. The class given is biochemical. The note with it: for competition with methionine for binding MetRS: 25-300 μM methionine, 2.5 mM ATP; for competition with ATP for binding MetRS: 25-1000 μM ATP, 75 μM methionine.
Data set [10] relates to human embryonic kidney 293 cells (HEK-293). The experiment in a line: MTT cytotoxicity assay. Format: cell-based. For orientation: Formazan colour is commonly taken as a measure of viable cells.
The test system of data set [11] is S. aureus (ATCC 29213). Put plainly: MIC, broth microdilution. The class given is cell-based, Staphylococcus aureus.
Substrate in data set [12]: Nc1ncnc2c1ncn2[C@@H]1O[C@H](COP(=O)(O)OP(=O)(O)OP(=O)(O)O)[C@@H](O)[C@H]1O
Put plainly: purified protein, by the assay type. The note with it: other: substrate ATP, methionine 2 mM; pH 7.5; 37.0 °C.

Substrate in data set [13]: CSCC[C@H](N)C(=O)O
Put plainly: purified protein, by the assay type. The note with it: other: substrate methionine, ATP 2 mM; pH 7.5; 37.0 °C.

Consider `Nc1ncnc2c1ncn2[C@@H]1O[C@H](COP(=O)(O)OP(=O)(O)OP(=O)(O)O)[C@@H](O)[C@H]1O` [ATP, Adenosine triphosphate], for which, in [1] (substrate ATP), the kcat came out at 24.2 s⁻¹. In data set [2] (E. coli MetRS with ATP), the Km was 528 µM and the kcat is 74 µM.
As to `CC1(C)C=Cc2c(c3c(c4c(=O)c(-c5ccc(O)c(O)c5)coc24)OC(C)(C)CC3)O1` [Isopomiferin, isopomiferin], the MIC is 32 µg/mL (≈ 76.1 µM) in [3], 16 µg/mL (≈ 38.1 µM) in [5], “Moderate activity” in data set [8] and 32 µg/mL (≈ 76.1 µM) in data set [11]. The “mode of inhibition (time-kill)” value was “bactericidal” in data set [4] (0-24 h) and “bacteriostatic” in data set [7] (0-24 h). Moreover, the CFUs in time-kill entry in data set [4] (first six hours of growth) was “no CFUs were observed”. In data set [6] (aminoacylation, 0.1 μM MetRS, compound 200 to 0.4 μM), it took 70 µM to reach half-maximal inhibition (IC50). Further, the “decrease of colony forming units compared to the control” value in data set [7] (during 24 h) is on record as 2 to 5 log10 CFU. The “competition with methionine for binding MetRS” value is “not observed to compete” in [9] and “did not compete” in [9] (listed as BM01C11). Also, the “competition with ATP for binding MetRS” value in [9] is listed as “not observed to compete”; in [9] (listed as BM01C11), “did not compete”. Besides, the form of inhibition entry in data set [9] (IC50 constant as ATP or methionine increased) was “non-competitive”. Also, the “CC50 relative to that of staurosporine” value in data set [10] is 10,000 fold.
Regarding `CSCC[C@H](N)C(=O)O` [Methionine], the kcat in [1] (substrate methionine) was 37.2 s⁻¹. Besides, in data set [2] (E. coli MetRS with methionine), the Km was 21 µM and the kcat is 74 µM.
In turn, `O=c1cc(-c2cc(O)c(O)c(O)c2)oc2cc(O)cc(O)c12` [hieracin] had an IC50 in [6] of 8.3 µM.

B1: P. aeruginosa MetRS (Pseudomonas aeruginosa PAO1) (protein)
chain: MSEPRKILVTSALPYANGSIHLGHMLEYIQTDMWVRFQKMRGNQAVYVCADDAHGSAIMLRAEREGITSEQLIDAVRAEHMGDFADFLVDFDNYHSTHSEENRELSSAIYLKLRDAGHIDTRPVTQYFDPEKQMFLADRFIKGTCPKCGTADQYGDNCEACGATYAPTELKDPKSAISGATPVLKESLHYFFKLPDFEAMLKQWTRSGALQESVANKLAEWLDSGLQQWDISRDAPYFGFEIPDAPGKYFYVWLDAPIGYMASFKNLCARRPELDFDAFWGKDSGAELYHFIGKDIVNFHALFWPAMLEGAGYRKPTALNVHGYLTVNGQKMSKSRGTFVKARTYLDHLDPEYLRYYYASKLGRGVEDLDLNLEDFVQKVNSDLVGKVVNIASRCAGFIHKGNAGVLVGADPAPELLAAFREAAPGIAEAYEARDFNRAMREIMALADRANAWIAEQAPWALAKQEGQQDKVQAVCGLGINLFRQLVIFLKPVLPKLAAAAEAFLNVAPLTWADHQTLLANHQLNPFQPLMTRIEPAKVEAMIEASKEDLAAASQPAGNGELVKEPIAAEIDFDAFAAVDLRIALIEKCEFVEGADKLLRLSLDIGDAKRNVFSGIKSAYPDPSALEGRLTLYVANLAPRKMKFGVSEGMVLAAGPGGEEIYLLSPDSGAKPGQRVK
Consider B1, for which, in data set [12], the Km was 515 µM, the kcat was 24.2 s⁻¹ and the kcat/Km was found to be 0.05 µM/s. Also, in data set [13], the Km worked out at 35 µM, the kcat is 37.2 s⁻¹ and the kcat/Km turned out to be 1.1 µM/s.

Values taken from publication PMC5788008 (Current drug discovery technologies, 2017).
